Reference: ChEMBL document CHEMBL1240374, “Selection of mutations to detect multidrug-resistant Mycobacterium tuberculosis strains in Shanghai, China” (2010)

Key:
Assay type in all cases: functional
[1] = tested on: Mycobacterium tuberculosis; test: Antibacterial activity against drug resistant Mycobacterium tuberculosis containing phenotypic rpoB519 mutation assessed as cumulative microbial sensitivity by phenotypic drug susceptibility testing
Method in brief: (§1)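 Phenotypic DST on clinical M. tuberculosis isolates by the egg-based Löwenstein-Jensen proportion method. Species was confirmed by biochemical tests and PCR. Mutations were found by sequencing. Each mutation is reported as a number and as a percentage of the isolates screened.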

[2] = tested on: Mycobacterium tuberculosis; test: Antibacterial activity against drug resistant Mycobacterium tuberculosis containing phenotypic rpoB522 mutation assessed as cumulative microbial sensitivity by phenotypic drug susceptibility testing; method in brief: as §1
[3] = tested on: Mycobacterium tuberculosis; test: Antibacterial activity against drug resistant Mycobacterium tuberculosis containing phenotypic rpoB511 mutation assessed as cumulative microbial sensitivity by phenotypic drug susceptibility testing; method in brief: as §1
[4] = tested on: Mycobacterium tuberculosis; test: Antibacterial activity against Mycobacterium tuberculosis containing phenotypic embB306 mutation assessed as microbial sensitivity by phenotypic drug susceptibility testing; method in brief: as §1
[5] = tested on: Mycobacterium tuberculosis; test: Antibacterial activity against drug resistant Mycobacterium tuberculosis containing phenotypic rpoB526 mutation assessed as cumulative microbial sensitivity by phenotypic drug susceptibility testing; method in brief: as §1
[6] = tested on: Mycobacterium tuberculosis; test: Antibacterial activity against drug resistant Mycobacterium tuberculosis containing phenotypic rpoB515 mutation assessed as cumulative microbial sensitivity by phenotypic drug susceptibility testing; method in brief: as §1
[7] = tested on: Mycobacterium tuberculosis; test: Antibacterial activity against drug resistant Mycobacterium tuberculosis containing phenotypic rpoB518 mutation assessed as cumulative microbial sensitivity by phenotypic drug susceptibility testing; method in brief: as §1
[8] = tested on: Mycobacterium tuberculosis; test: Antibacterial activity against drug resistant Mycobacterium tuberculosis containing phenotypic rpoB516 mutation assessed as cumulative microbial sensitivity by phenotypic drug susceptibility testing; method in brief: as §1
[9] = tested on: Mycobacterium tuberculosis; test: Antibacterial activity against drug resistant Mycobacterium tuberculosis containing phenotypic rpoB529 mutation assessed as cumulative microbial sensitivity by phenotypic drug susceptibility testing; method in brief: as §1
[10] = tested on: Mycobacterium tuberculosis; test: Antibacterial activity against drug resistant Mycobacterium tuberculosis containing phenotypic rpoB533 mutation assessed as cumulative microbial sensitivity by phenotypic drug susceptibility testing; method in brief: as §1
[11] = tested on: Mycobacterium tuberculosis; test: Antibacterial activity against drug resistant Mycobacterium tuberculosis containing phenotypic rpoB531 mutation assessed as cumulative microbial sensitivity by phenotypic drug susceptibility testing; method in brief: as §1
[12] = tested on: Mycobacterium tuberculosis; test: Antibacterial activity against drug resistant Mycobacterium tuberculosis containing phenotypic rpoB513 mutation assessed as cumulative microbial sensitivity by phenotypic drug susceptibility testing; method in brief: as §1
[13] = tested on: Mycobacterium tuberculosis; test: Antibacterial activity against drug resistant Mycobacterium tuberculosis containing phenotypic rpoB534 mutation assessed as cumulative microbial sensitivity by phenotypic drug susceptibility testing; method in brief: as §1
[14] = tested on: Mycobacterium tuberculosis; test: Antibacterial activity against Mycobacterium tuberculosis containing phenotypic rpoB531,rpoB526,rpo533 mutation assessed as microbial sensitivity by phenotypic drug susceptibility testing; method in brief: as §1
[15] = tested on: Mycobacterium tuberculosis; test: Antibacterial activity against drug resistant Mycobacterium tuberculosis containing phenotypic ahpC-10 mutation assessed as cumulative microbial sensitivity by phenotypic drug susceptibility testing; method in brief: as §1
[16] = tested on: Mycobacterium tuberculosis; test: Antibacterial activity against drug resistant Mycobacterium tuberculosis containing phenotypic inhA-8 mutation assessed as cumulative microbial sensitivity by phenotypic drug susceptibility testing; method in brief: as §1
[17] = tested on: Mycobacterium tuberculosis; test: Antibacterial activity against drug resistant Mycobacterium tuberculosis containing phenotypic katG299 mutation assessed as cumulative microbial sensitivity by phenotypic drug susceptibility testing; method in brief: as §1
[18] = tested on: Mycobacterium tuberculosis; test: Antibacterial activity against drug resistant Mycobacterium tuberculosis containing phenotypic ahpC-15 mutation assessed as cumulative microbial sensitivity by phenotypic drug susceptibility testing; method in brief: as §1
[19] = tested on: Mycobacterium tuberculosis; test: Antibacterial activity against drug resistant Mycobacterium tuberculosis containing phenotypic ahpC-9 mutation assessed as cumulative microbial sensitivity by phenotypic drug susceptibility testing; method in brief: as §1
[20] = tested on: Mycobacterium tuberculosis; test: Antibacterial activity against drug resistant Mycobacterium tuberculosis containing phenotypic inhA-15 mutation assessed as cumulative microbial sensitivity by phenotypic drug susceptibility testing; method in brief: as §1
[21] = tested on: Mycobacterium tuberculosis; test: Antibacterial activity against drug resistant Mycobacterium tuberculosis containing phenotypic ahpC-32 mutation assessed as cumulative microbial sensitivity by phenotypic drug susceptibility testing; method in brief: as §1
[22] = tested on: Mycobacterium tuberculosis; test: Antibacterial activity against Mycobacterium tuberculosis containing phenotypic rpoB513,katG315,inhA-15,ahpC-10,ahpC-6 mutation assessed as microbial sensitivity by phenotypic drug susceptibility testing; method in brief: as §1
[23] = tested on: Mycobacterium tuberculosis; test: Antibacterial activity against drug resistant Mycobacterium tuberculosis containing phenotypic ahpC-12 mutation assessed as cumulative microbial sensitivity by phenotypic drug susceptibility testing; method in brief: as §1
[24] = tested on: Mycobacterium tuberculosis; test: Antibacterial activity against drug resistant Mycobacterium tuberculosis containing phenotypic katG315 mutation assessed as cumulative microbial sensitivity by phenotypic drug susceptibility testing; method in brief: as §1
[25] = tested on: Mycobacterium tuberculosis; test: Antibacterial activity against drug resistant Mycobacterium tuberculosis containing phenotypic katG322 mutation assessed as cumulative microbial sensitivity by phenotypic drug susceptibility testing; method in brief: as §1
[26] = tested on: Mycobacterium tuberculosis; test: Antibacterial activity against drug resistant Mycobacterium tuberculosis containing phenotypic katG295 mutation assessed as cumulative microbial sensitivity by phenotypic drug susceptibility testing; method in brief: as §1
[27] = tested on: Mycobacterium tuberculosis; test: Antibacterial activity against drug resistant Mycobacterium tuberculosis containing phenotypic ahpC-39 mutation assessed as cumulative microbial sensitivity by phenotypic drug susceptibility testing; method in brief: as §1
[28] = tested on: Mycobacterium tuberculosis; test: Antibacterial activity against drug resistant Mycobacterium tuberculosis containing phenotypic inhA25 mutation assessed as cumulative microbial sensitivity by phenotypic drug susceptibility testing; method in brief: as §1
[29] = tested on: Mycobacterium tuberculosis; test: Antibacterial activity against drug resistant Mycobacterium tuberculosis containing phenotypic ahpC-6 mutation assessed as cumulative microbial sensitivity by phenotypic drug susceptibility testing; method in brief: as §1

Compound: CO[C@H]1/C=C/O[C@@]2(C)Oc3c(C)c(O)c4c(O)c(c(/C=N/N5CCN(C)CC5)c(O)c4c3C2=O)NC(=O)/C(C)=C\C=C\[C@H](C)[C@H](O)[C@@H](C)[C@@H](O)[C@@H](C)[C@H](OC(C)=O)[C@@H]1C [RIFAMPIN]
- Activity [1]: 96.3%
- Activity [2]: 95.9%
- Activity [3]: 94.2%
- Activity [4]: 93.8%
- Activity [5]: 79.8%
- Activity [6]: 95.9%
- Activity [7]: 95.9%
- Activity [8]: 87.2%
- Activity [9]: 95.9%
- Activity [10]: 90.9%
- Activity [11]: 61.2%
- Activity [12]: 93.8%
- Activity [13]: 95.9%
- Activity [14]: 93.8%

Compound: NNC(=O)c1ccncc1 [ISONIAZID]
- Activity [15]: 80.6%
- Activity [16]: 86.4%
- Activity [17]: 88.8%
- Activity [18]: 88.4%
- Activity [19]: 87.6%
- Activity [20]: 78.5%
- Activity [21]: 88%
- Activity [22]: 85.5%
- Activity [4]: 89.3%
- Activity [23]: 85.5%
- Activity [24]: 72.7%
- Activity [25]: 89.3%
- Activity [26]: 88.8%
- Activity [27]: 86.4%
- Activity [28]: 87.6%
- Activity [29]: 83.1%
